According to paper PMC9975087 (Cell, 2023):

Experiments:
[1] = target: T1, Acb2 (Pseudomonas phage PaMx33, UniProt A0A1C8HPQ3); assay: Isothermal titration calorimetry; format: binding
[2] = target: T1, Acb2; assay: HPLC assay of cyclic dinucleotide sequestering by Acb2; format: binding; details: 40 μM Acb2 pre-incubated with 4 μM cyclic dinucleotide
[3] = target: Acb2 Y11A (Pseudomonas phage PaMx33, UniProt A0A1C8HPQ3, Y11A); assay: ITC / native PAGE binding of 3’,3’-cGAMP to Acb2 Y11A mutant; details: ITC and native PAGE
Sequence of Acb2 Y11A (A0A1C8HPQ3 whole entry Y11A): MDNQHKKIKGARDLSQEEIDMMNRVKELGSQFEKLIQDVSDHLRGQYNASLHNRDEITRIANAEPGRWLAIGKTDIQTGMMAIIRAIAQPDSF

[4] = target: Acb2 K26A (Pseudomonas phage PaMx33, UniProt A0A1C8HPQ3, K26A); assay: ITC / native PAGE binding of 3’,3’-cGAMP to Acb2 K26A mutant; details: ITC and native PAGE
Sequence of Acb2 K26A (A0A1C8HPQ3 whole entry K26A): as the sequence (A0A1C8HPQ3 whole entry Y11A) above, with A11Y, K26A counted along it

[5] = target: T1, Acb2; assay: Native-PAGE assay of Acb2 with cyclic dinucleotides; format: binding; details: Acb2 14.3 μM, cyclic dinucleotide 1.8-7.2 μM
In short: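 Purified Acb2 (14.3 μM) preincubated 10 min at 18°C with cyclic dinucleotide at 1.8, 3.6 or 7.2 μM. Mixtures resolved on 5% native polyacrylamide gels and stained with Coomassie blue.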

[6] = target: CapV (Pseudomonas aeruginosa, UniProt P0DX85); assay: Fluorogenic biochemical assay for CapV phospholipase activity; design: species or system P. aeruginosa BWHPSA011 (Pa011); details: 3’,3’-cGAMP 0.025-0.8 μM, other cyclic dinucleotides 0.8 μM
[7] = system: Acb2 homolog from E. coli phage T4 (gene vs.4); details: cited from earlier work
[8] = target: the molecule itself; assay: crystal structure
[9] = target: T2, CapV (Pseudomonas aeruginosa, UniProt P0DX85); assay: Fluorogenic biochemical assay for CapV phospholipase activity; design: species or system P. aeruginosa BWHPSA011 (Pa011); details: Acb2 or mutant 32 μM preincubated with 0.8 μM 3’,3’-cGAMP for 10 minutes
T2 sequence (P0DX85 whole entry, looked up): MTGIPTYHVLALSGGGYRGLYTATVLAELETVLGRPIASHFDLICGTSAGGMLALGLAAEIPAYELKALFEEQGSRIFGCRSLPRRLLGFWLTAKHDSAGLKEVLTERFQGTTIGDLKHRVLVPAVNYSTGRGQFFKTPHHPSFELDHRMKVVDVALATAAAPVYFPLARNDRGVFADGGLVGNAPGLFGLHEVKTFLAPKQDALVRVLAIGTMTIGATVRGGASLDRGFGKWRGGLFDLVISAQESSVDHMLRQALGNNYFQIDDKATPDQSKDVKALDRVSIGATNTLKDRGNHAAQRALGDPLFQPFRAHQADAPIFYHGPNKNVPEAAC

[10] = target: T2, CapV; assay: Gel filtration assay of Acb2 with CapV; format: binding, P. aeruginosa BWHPSA011 (Pa011); details: molar ratio 5:1
In short: (§1)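 Acb2 (E. coli BL21(DE3), 0.2 mM IPTG at OD600 0.8, 18°C 12 h; Ni-NTA, tag removed with Ulp1, Superdex-200) incubated with His-tagged partner protein at 5:1 molar ratio overnight on ice. Gel filtration was on Superdex-200 increase 10/300 GL in 10 mM Tris–HCl pH 8.0, 200 mM NaCl, 5 mM DTT at 0.5 mL/min. Fractions were analysed by SDS-PAGE with Coomassie staining.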

[11] = target: T3, CdnA (Pseudomonas aeruginosa, UniProt P0DX86); assay: Gel filtration assay of Acb2 with CdnA; format: binding, P. aeruginosa BWHPSA011 (Pa011); details: molar ratio 5:1
T3 sequence (P0DX86 1-380): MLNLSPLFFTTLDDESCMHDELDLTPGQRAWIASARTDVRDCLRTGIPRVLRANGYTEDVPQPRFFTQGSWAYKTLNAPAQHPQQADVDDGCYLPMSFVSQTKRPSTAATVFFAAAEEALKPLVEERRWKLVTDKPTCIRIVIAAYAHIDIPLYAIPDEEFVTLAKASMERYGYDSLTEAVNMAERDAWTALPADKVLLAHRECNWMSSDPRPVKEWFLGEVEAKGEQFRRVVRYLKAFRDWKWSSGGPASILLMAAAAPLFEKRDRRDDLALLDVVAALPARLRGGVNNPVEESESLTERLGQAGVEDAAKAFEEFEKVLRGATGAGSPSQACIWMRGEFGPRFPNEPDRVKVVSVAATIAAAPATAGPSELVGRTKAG
In short: as §1

[12] = target: T4, Cap2 (Pseudomonas aeruginosa, UniProt P0DX87); assay: Gel filtration assay of Acb2 with Cap2; format: binding, P. aeruginosa BWHPSA011 (Pa011); details: molar ratio 5:1
T4 sequence (P0DX87 1-543): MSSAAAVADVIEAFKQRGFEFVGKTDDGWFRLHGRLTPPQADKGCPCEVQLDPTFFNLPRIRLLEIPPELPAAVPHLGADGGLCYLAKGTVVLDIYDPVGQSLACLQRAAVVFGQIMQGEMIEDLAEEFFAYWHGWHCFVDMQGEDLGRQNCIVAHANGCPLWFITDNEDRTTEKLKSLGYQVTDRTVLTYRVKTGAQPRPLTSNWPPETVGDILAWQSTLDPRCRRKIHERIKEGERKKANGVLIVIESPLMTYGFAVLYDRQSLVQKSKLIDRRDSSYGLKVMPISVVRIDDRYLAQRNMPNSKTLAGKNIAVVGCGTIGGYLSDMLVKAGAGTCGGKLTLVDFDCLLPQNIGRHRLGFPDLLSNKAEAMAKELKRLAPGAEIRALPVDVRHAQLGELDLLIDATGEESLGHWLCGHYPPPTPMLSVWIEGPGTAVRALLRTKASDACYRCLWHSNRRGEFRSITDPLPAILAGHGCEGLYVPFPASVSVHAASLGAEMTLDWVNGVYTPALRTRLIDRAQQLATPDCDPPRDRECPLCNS
In short: as §1

[13] = target: T5, CdnA-Cap2 complex (Pseudomonas aeruginosa, UniProt P0DX86+P0DX87, C105A/C479A); assay: Gel filtration assay of Acb2 with CdnA-Cap2 complex; format: binding, P. aeruginosa BWHPSA011 (Pa011); details: molar ratio 5:1
T5 sequence (P0DX86 1-380): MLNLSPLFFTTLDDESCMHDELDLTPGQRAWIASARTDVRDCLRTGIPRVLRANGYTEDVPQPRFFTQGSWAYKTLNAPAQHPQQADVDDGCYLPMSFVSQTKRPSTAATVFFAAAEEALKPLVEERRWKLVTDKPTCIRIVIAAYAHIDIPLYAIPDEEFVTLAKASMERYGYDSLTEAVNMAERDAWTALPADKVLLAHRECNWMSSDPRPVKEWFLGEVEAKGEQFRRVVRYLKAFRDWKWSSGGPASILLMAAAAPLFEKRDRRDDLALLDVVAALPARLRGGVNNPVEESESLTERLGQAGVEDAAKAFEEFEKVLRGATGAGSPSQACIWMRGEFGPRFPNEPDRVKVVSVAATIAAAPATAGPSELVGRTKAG
T5 sequence (P0DX87 1-543 C105A/C479A): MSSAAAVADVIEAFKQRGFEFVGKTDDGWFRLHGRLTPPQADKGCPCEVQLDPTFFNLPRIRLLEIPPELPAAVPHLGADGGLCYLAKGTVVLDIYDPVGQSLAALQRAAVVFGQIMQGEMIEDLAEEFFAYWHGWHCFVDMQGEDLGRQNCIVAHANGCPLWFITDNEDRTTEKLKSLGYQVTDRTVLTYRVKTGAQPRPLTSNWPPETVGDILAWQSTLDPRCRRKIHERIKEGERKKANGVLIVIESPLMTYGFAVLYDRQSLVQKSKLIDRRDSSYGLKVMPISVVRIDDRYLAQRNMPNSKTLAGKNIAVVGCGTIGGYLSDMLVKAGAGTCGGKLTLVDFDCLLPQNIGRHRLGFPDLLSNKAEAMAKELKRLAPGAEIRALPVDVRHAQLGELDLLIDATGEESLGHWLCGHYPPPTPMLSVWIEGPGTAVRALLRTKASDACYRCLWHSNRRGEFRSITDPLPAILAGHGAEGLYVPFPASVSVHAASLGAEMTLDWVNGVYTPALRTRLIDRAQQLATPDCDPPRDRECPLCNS
In short: as §1

[14] = system: 3’,3’-cGAMP levels in phage-infected Pa011 cells; assay: Intracellular 3’,3’-cGAMP measurements by ELISA in phage-infected Pa011 cells; format: cell-based, Pseudomonas aeruginosa; details: overexpression in phage-infected Pa011 WT cells
[15] = system: Pa011 CBASS immunity; assay: Plaque assays with PaMx41 phage on Pa011 WT; format: cell-based, Pseudomonas aeruginosa; details: variant overexpressed in Pa011 WT, in the presence of CBASS
In short: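 gp24 variants expressed episomally from arabinose-inducible, gentamicin-selected pHERD30T in Pa011 WT and ΔCBASS. Overnight culture (150 μl) mixed with top agar on LB agar. Phage lysate 10-fold serially diluted and spotted (2 μl) onto the solidified top agar; plates incubated at 37°C and titre read from plaques.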

Nc1ncnc2c1ncn2[C@@H]1O[C@@H]2COP(=O)(O)O[C@H]3[C@@H](O)[C@H](n4cnc5c(N)ncnc54)O[C@@H]3COP(=O)(O)O[C@H]2[C@H]1O [c-di-AMP]
Kd [1]: ~66 nM
sequestering of cyclic dinucleotide by Acb2 (HPLC) [2]: sequester

Nc1ncnc2c1ncn2[C@@H]1O[C@@H]2COP(=O)(O)O[C@H]3[C@@H](O)[C@H](n4ccc(=O)[nH]c4=O)O[C@@H]3COP(=O)(O)O[C@H]2[C@H]1O [3’,3’-c-UMP-AMP]
Kd [1]: ~97 nM

Nc1nc2c(ncn2[C@@H]2O[C@@H]3COP(=O)(O)O[C@H]4[C@@H](O)[C@H](n5cnc6c(N)ncnc65)O[C@@H]4COP(=O)(O)O[C@H]3[C@H]2O)c(=O)[nH]1 [3’,3’-cGAMP]
Kd [1]: ~87 nM
binding of 3’,3’-cGAMP to Acb2 Y11A in vitro [3]: abolished
binding of 3’,3’-cGAMP to Acb2 K26A in vitro [4]: abolished
shift of purified Acb2 protein in native gel [5]: significant shift
activation of CapV phospholipase activity [6]: activated
sequestering of cyclic dinucleotide by Acb2 (HPLC) [2]: depletes detectable
Kd [7]: ~30 nM

Nc1nc2c(ncn2[C@@H]2O[C@@H]3COP(=O)(O)O[C@H]4[C@@H](O)[C@H](n5ccc(=O)[nH]c5=O)O[C@@H]4COP(=O)(O)O[C@H]3[C@H]2O)c(=O)[nH]1 [3’,3’-c-UMP-GMP]
Kd [1]: ~524 nM

Nc1nc2c(ncn2[C@@H]2O[C@@H]3COP(=O)(O)O[C@H]4[C@@H](O)[C@H](n5cnc6c(=O)[nH]c(N)nc65)O[C@@H]4COP(=O)(O)O[C@H]3[C@H]2O)c(=O)[nH]1 [c-di-GMP]
sequestering of cyclic dinucleotide by Acb2 (HPLC) [2]: very weak sequestering effect

O=c1ccn([C@@H]2O[C@@H]3COP(=O)(O)O[C@H]4[C@@H](O)[C@H](n5ccc(=O)[nH]c5=O)O[C@@H]4COP(=O)(O)O[C@H]3[C@H]2O)c(=O)[nH]1 [3’,3’-c-di-UMP]
Kd [1]: ~99 nM

B1: Acb2 (anti-CBASS 2) from phage PaMx33 (natural protein, Pseudomonas aeruginosa phage PaMx33, UniProt A0A1C8HPQ3 1-93, looked up)
chain: MDNQHKKIKGYRDLSQEEIDMMNRVKELGSQFEKLIQDVSDHLRGQYNASLHNRDEITRIANAEPGRWLAIGKTDIQTGMMAIIRAIAQPDSF
stoichiometry N [8]: 6

B2: Acb2: phage anti-CBASS protein 2, purified from the naturally CBASS-resistant PaMx33 phage; hexameric cyclic dinucleotide sponge (protein)
chain: MDNQHKKIKGYRDLSQEEIDMMNRVKELGSQFEKLIQDVSDHLRGQYNASLHNRDEITRIANAEPGRWLAIGKTDIQTGMMAIIRAIAQPDSF
modifications: left off: His6-SUMO, end not stated, cleaved
effect on 3’,3’-cGAMP-activated CapV activity [9]: abrogated
binding of Acb2 to purified CapV [10]: did not bind
binding of Acb2 to purified CdnA [11]: did not bind
binding of Acb2 to purified Cap2 [12]: did not bind
binding of Acb2 to the CdnA-Cap2 complex [13]: did not bind
effect on detectable 3’,3’-cGAMP levels [14]: reduced

B3: long gp24: 94 a.a. version of PaMx41 gp24 (orf24 X37Q), named Acb2 hereafter (protein)
chain: MDNQHKKIKGYRDLSQEEIDMMNRVKELGSQFEKLIQDVSDHLRGQYNASLHNRDEITRIANAEPGRWLAIGKTDIQTGMMAIIRAIAQPDSF
modifications: left off: His6-SUMO, end not stated, cleaved
increase of PaMx41 WT phage titer [15]: ≥ 4 orders of magnitude
